Data set [1] deals with T1, Cholinesterase (Homo sapiens, UniProt P06276). Briefly: Inhibition of recombinant BuChE (unknown origin) using BTCI as substrate at 20 uM preincubated for 30 mins followed by substrate addition by TECAN multiplate reader analysis relative to control. Summed up:
(§1)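 Ellman method as for AChE, using butyrylcholinesterase with BTCI as substrate. Enzyme and compound preincubated 30 min at 37 °C in a CO2 incubator, then DTNB and BTCI added; absorbance read at 417 nm. Screening at 20 μM as % inhibition; IC50 for compounds exceeding 50% inhibition at 20 μM. Triplicate.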

In data set [2] the target is T2, Amine oxidase [flavin-containing] B (Homo sapiens, UniProt P27338).
T2 sequence (P27338 whole entry): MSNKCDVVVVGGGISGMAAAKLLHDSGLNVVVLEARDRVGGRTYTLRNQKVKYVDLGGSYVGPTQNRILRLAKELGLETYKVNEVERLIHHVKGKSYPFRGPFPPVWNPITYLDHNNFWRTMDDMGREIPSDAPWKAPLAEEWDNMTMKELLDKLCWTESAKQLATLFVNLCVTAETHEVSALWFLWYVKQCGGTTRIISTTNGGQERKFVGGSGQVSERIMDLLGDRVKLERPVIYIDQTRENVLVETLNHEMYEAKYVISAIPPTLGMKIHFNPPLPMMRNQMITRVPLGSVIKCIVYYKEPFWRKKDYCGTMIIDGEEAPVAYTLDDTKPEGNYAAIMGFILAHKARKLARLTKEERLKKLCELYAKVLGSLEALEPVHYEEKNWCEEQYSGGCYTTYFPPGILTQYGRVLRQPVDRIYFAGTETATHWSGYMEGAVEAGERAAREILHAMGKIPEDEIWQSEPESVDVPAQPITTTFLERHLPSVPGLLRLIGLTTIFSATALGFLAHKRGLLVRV
Briefly: Inhibition of recombinant MAO-B (unknown origin) at 20 uM preincubated for 30 mins followed substrate addition by Amplex Red reagent based fluorescence analysis relative to control. Summed up:
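Recombinant MAO enzyme preincubated with compound 30 min at 37 °C; substrate, HRP and Amplex Red working solution then added; H2O2 formation read at 37 °C by fluorescence, ex 545/em 590 nm. Screening at 20 μM as % inhibition versus control; IC50 only for compounds above 50% inhibition at 20 μM; triplicate (n = 3).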

Data set [3] addresses Amyloid-beta precursor protein (Homo sapiens) (UniProt P05067). Put plainly: Inhibition of self-induced amyloid beta (1 to 42 residues) (unknown origin) aggregation at 20 uM incubated at 48 hrs by fluorimetry-based thioflavin T assay. Summed up:
(§2)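 Aβ1-42 pretreated with HFIP (1 mg mL−1) and dried, then incubated with compound (20 μM) at 37 °C for 24 h; an aliquot transferred and incubated further to 48 h. Glycine–NaOH buffer pH 8.0 with 5 μM ThT added; fluorescence read at 440–485 nm. % inhibition calculated against the Aβ-only control taken as 0%.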

For data set [4] the target is unchanged. Briefly: Inhibition of self-induced amyloid beta (1 to 42 residues) (unknown origin) aggregation at 20 uM incubated at 24 hrs by fluorimetry-based thioflavin T assay. The essentials: as §2
Data set [5] deals with T1, Cholinesterase. Put plainly: Inhibition of recombinant BuChE (unknown origin) using BTCI as substrate preincubated for 30 mins followed by substrate addition by TECAN multiplate reader analysis. Summed up: as §1
Data set [6] concerns the target T2, Amine oxidase [flavin-containing] B. Briefly: Inhibition of recombinant MAO-B (unknown origin) preincubated for 30 mins followed substrate addition by Amplex Red reagent based fluorescence analysis.
In data set [7] the target is T3, Acetylcholinesterase (Homo sapiens, UniProt P22303). Put plainly: Reversible inhibition of AChE (unknown origin) assessed as residual activity at 100 times IC50 incubated for 30 mins by dilution method relative to control. The essentials: (§3)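 Samples then diluted 100-fold with substrate, giving final inhibitor levels of 0.1× and 1× IC50. Recovered activity measured relative to control; triplicate.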

Data set [8] addresses T3, Acetylcholinesterase. Briefly: Reversible inhibition of AChE (unknown origin) assessed as residual activity at 10 times IC50 incubated for 30 mins by dilution method relative to control. Summed up:
as §3

Data set [9] has as its target T3, Acetylcholinesterase. Put plainly: Reversible inhibition of AChE (unknown origin) assessed as residual activity at 1 times IC50 incubated for 30 mins by dilution method relative to control. Summed up:
as §3

Data set [10] deals with T3, Acetylcholinesterase. Briefly: Reversible inhibition of AChE (unknown origin) assessed as residual activity at 0.1 times IC50 incubated for 30 mins by dilution method relative to control. The essentials:
as §3

Data set [11] addresses T2, Amine oxidase [flavin-containing] B. Briefly: Reversible inhibition of MAO-B (unknown origin) assessed as residual activity at 100 times IC50 incubated for 30 mins by dilution method relative to control. The conditions noted are these: 0.5 h.
For data set [12] the target is unchanged. Briefly: Reversible inhibition of MAO-B (unknown origin) assessed as residual activity at 10 times IC50 incubated for 30 mins by dilution method relative to control. The conditions noted are these: 0.5 h.
Data set [13] shares this target. Put plainly: Reversible inhibition of MAO-B (unknown origin) assessed as residual activity at 1 times IC50 incubated for 30 mins by dilution method relative to control. The conditions noted are these: 0.5 h.
For data set [14] the target is unchanged. Put plainly: Reversible inhibition of MAO-B (unknown origin) assessed as residual activity at 0.1 times IC50 incubated for 30 mins by dilution method relative to control. The conditions noted are these: 0.5 h.
In data set [15] the test system is SH-SY5Y. Put plainly: Cytotoxicity against human SH-SY5Y cells assessed as cell viability at 1 uM by MTT assay relative to control. The conditions noted are these: read-out: Activity. The data set is classed as functional. Summed up:
(§4)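 SH-SY5Y cells (DMEM/F-12 with 10% FBS, 1% horse serum, 1% penicillin) preincubated 24 h with compound at 1, 5 or 25 μM; MTT converted to formazan, solubilised in DMSO, absorbance read at 595 nm; viability expressed as percentage of untreated control.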

Data set [16] has as its system SH-SY5Y. Briefly: Cytotoxicity against human SH-SY5Y cells assessed as cell viability at 5 uM by MTT assay relative to control. The data set is classed as functional. The following applies: read-out: Activity. The essentials:
as §4

The test system of data set [17] is SH-SY5Y. Put plainly: Cytotoxicity against human SH-SY5Y cells assessed as cell viability at 25 uM by MTT assay relative to control. The data set is classed as functional. The following applies: read-out: Activity. Summed up: as §4
Data set [18] has as its system SH-SY5Y. Briefly: Cytotoxicity against human SH-SY5Y cells assessed as reduction in cell viability at 1 to 25 uM by MTT assay. The data set is classed as functional, cell-based. The following applies: dose 1-25 µM. Summed up: as §4
The subject of data set [19] is SH-SY5Y. Briefly: Inhibition of ROS production in human SH-SY5Y cells assessed as intracellular ROS level at 1 uM incubated for 24 hrs by DCF-DA staining based fluorescence analysis relative to control. The data set is classed as functional. The essentials:
(§5)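 Cultured SH-SY5Y cells exposed to compound (1, 5, 25 μM) for 24 h; intracellular ROS detected with DCF-DA, which is converted to fluorescent 2,7-DCF, read at ex 478/em 518 nm. Inhibition is expressed relative to control. Mean ± SD of triplicate or more independent experiments.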

Data set [20] concerns SH-SY5Y. Briefly: Inhibition of ROS production in human SH-SY5Y cells assessed as intracellular ROS level at 5 uM incubated for 24 hrs by DCF-DA staining based fluorescence analysis relative to control. The data set is classed as functional. Summed up:
as §5

Data set [21] has as its system SH-SY5Y. Put plainly: Inhibition of ROS production in human SH-SY5Y cells assessed as intracellular ROS level at 25 uM incubated for 24 hrs by DCF-DA staining based fluorescence analysis relative to control. The data set is classed as functional. The essentials:
as §5

In data set [22] the test system is SH-SY5Y. Put plainly: Neuroprotective activity against 6-OHDA-induced cytotoxicity in human SH-SY5Y cells assessed as cell viability at 1 uM incubated for 24 hrs followed by exposure to 6-OHDA by MTT assay relative to control. The data set is classed as functional. The conditions noted are these: read-out: Activity. The essentials:
(§6)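 SH-SY5Y cells treated with compound (1, 5, 25 μM) and challenged with 6-OHDA; cultured 24 h at 37 °C under humidified 5% CO2. Viability measured by MTT as formazan absorbance at 594 nm and expressed relative to control.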

Data set [23] has as its system SH-SY5Y. Briefly: Neuroprotective activity against 6-OHDA-induced cytotoxicity in human SH-SY5Y cells assessed as cell viability at 5 uM incubated for 24 hrs followed by exposure to 6-OHDA by MTT assay relative to control. The data set is classed as functional. The following applies: read-out: Activity. The essentials:
as §6

For data set [24], the system named is SH-SY5Y. Briefly: Neuroprotective activity against 6-OHDA-induced cytotoxicity in human SH-SY5Y cells assessed as cell viability at 25 uM incubated for 24 hrs followed by exposure to 6-OHDA by MTT assay relative to control. The conditions noted are these: read-out: Activity. The data set is classed as functional. Summed up: as §6
For data set [25], the target named is T3, Acetylcholinesterase. Put plainly: Inhibition of AChE (unknown origin). Summed up: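 Recombinant AChE (0.5 U ml-1) preincubated with compound for 30 min at 37 °C in a CO2 incubator. DTNB and acetylthiocholine substrate (AChSI) then added, and absorbance read at 417 nm. Screening at 20 μM as % inhibition; IC50 determined for compounds giving over 50% inhibition at 20 μM. Run in triplicate.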

Data set [26] deals with T1, Cholinesterase. Put plainly: Inhibition of BuChE (unknown origin). Summed up:
as §1

The target in data set [27] is T2, Amine oxidase [flavin-containing] B. Put plainly: Inhibition of MAO-B (unknown origin).

T1 sequence (P06276 whole entry): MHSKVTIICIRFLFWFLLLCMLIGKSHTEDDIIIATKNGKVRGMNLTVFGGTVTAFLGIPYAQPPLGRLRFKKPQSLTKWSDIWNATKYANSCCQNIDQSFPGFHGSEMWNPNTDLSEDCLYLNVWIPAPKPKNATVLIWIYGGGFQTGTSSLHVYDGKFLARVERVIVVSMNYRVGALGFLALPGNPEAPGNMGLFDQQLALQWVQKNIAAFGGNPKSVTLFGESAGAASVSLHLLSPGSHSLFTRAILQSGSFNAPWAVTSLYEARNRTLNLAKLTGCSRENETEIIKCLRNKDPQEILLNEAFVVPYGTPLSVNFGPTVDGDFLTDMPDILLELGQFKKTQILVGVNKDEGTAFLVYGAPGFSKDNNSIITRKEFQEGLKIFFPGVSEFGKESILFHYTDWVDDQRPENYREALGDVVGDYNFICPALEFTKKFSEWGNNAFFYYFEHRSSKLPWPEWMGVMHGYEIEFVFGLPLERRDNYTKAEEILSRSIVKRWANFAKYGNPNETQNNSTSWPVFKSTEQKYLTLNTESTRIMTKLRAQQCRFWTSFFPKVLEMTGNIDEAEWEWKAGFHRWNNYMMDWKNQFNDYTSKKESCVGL
T3 sequence (P22303 whole entry): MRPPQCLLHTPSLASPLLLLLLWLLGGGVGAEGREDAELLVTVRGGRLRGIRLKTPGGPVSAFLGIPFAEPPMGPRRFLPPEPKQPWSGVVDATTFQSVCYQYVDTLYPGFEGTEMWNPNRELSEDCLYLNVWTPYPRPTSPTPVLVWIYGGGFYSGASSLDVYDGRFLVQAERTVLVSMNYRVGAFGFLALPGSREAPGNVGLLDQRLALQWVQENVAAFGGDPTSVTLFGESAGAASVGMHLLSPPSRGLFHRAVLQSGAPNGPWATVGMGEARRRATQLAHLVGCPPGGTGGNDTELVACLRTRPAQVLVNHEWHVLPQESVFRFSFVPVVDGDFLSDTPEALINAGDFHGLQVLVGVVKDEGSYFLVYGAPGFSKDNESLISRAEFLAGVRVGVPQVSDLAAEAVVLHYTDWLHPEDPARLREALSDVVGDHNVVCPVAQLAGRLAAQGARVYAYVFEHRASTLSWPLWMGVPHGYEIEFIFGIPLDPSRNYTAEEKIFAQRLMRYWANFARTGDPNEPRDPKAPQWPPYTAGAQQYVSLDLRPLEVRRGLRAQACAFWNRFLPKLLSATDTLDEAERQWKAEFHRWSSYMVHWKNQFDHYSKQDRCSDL
Sequence of Amyloid-beta precursor protein (Homo sapiens) (P05067 whole entry, the tested form may be a part): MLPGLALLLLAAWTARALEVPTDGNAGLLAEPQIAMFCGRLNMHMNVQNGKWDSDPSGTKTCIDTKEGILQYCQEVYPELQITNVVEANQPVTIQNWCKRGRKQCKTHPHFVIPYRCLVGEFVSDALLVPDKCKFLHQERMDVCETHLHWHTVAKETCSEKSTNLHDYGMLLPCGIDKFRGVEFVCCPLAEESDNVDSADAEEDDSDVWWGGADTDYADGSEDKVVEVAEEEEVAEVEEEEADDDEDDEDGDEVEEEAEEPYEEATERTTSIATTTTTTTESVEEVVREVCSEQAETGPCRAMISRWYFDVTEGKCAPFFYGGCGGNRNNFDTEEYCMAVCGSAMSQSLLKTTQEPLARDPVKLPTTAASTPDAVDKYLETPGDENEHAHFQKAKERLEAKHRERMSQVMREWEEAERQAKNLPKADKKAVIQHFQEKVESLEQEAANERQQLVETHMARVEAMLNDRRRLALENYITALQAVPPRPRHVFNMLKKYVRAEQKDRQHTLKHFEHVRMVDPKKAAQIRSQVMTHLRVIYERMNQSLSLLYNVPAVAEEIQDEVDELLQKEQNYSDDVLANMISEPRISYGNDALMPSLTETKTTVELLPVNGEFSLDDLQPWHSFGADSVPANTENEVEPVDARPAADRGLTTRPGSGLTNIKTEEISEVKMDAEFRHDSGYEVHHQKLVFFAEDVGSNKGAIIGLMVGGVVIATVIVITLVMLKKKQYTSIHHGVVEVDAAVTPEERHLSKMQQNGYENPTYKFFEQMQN

For `C#CCOc1c(CN2CCCCC2)cc(-c2cc(=O)c3ccccc3o2)cc1OC`, the inhibition was determined as 89.9% on Cholinesterase [1], 28.5% in [3] and 22.4% in data set [4]. Besides, the inhibition at 20 µM in [2] was found to be 50.8%. The IC50 worked out at 1950 nM at Cholinesterase [5] and 19600 nM in data set [6]. Besides, the Activity at Acetylcholinesterase [7] came out at 25.3%; on Acetylcholinesterase [8], 33.1%; at Acetylcholinesterase [9], 47.2%; on Acetylcholinesterase [10], 71.3%; in data set [11], 14%; in data set [12] it was 32.6%. The results for the Activity (in [13]; in data set [14]; in the data set with SH-SY5Y [18]) were 58.9%, 76.3% and “Not toxic”, respectively. Further, the viability at 1 µM in the data set on SH-SY5Y [15] stood at 97.1%; in the data set with SH-SY5Y [22] it was 51.9%. Moreover, the viability at 5 µM with SH-SY5Y [16] was 94.4%; with SH-SY5Y [23], 49.4%. Further, the viability at 25 µM came out at 91.9% in the data set with SH-SY5Y [17] and 46.9% with SH-SY5Y [24]. The inhibition at 1 µM in the data set on SH-SY5Y [19] turned out to be 82.8%. The inhibition at 5 µM in the data set with SH-SY5Y [20] stood at 51%. Further, in the data set with SH-SY5Y [21], the inhibition at 25 µM turned out to be 47%.

With `O=C(NCCC1CCN(Cc2ccccc2)CC1)c1coc2cc(OCc3ccccc3)ccc2c1=O`, the half-inhibitory concentration (IC50) at Acetylcholinesterase [25] was determined as 370 nM; against Cholinesterase [26] it was 5240 nM; in data set [27] it was 272 nM.

These data come from ChEMBL document CHEMBL6134795, “Mannich reaction mediated derivatization of chromones and their biological evaluations as putative multipotent ligands for the treatment of Alzheimer's disease” (RSC Med Chem, 2024).
